ChEMBL document CHEMBL2331152, “Multivalent Interactions: Synthesis and Evaluation of Melanotropin Multimers - Tools for Melanoma Targeting” (ACS Med Chem Lett, 2013)
Activity calls are given as the source filed them. The calls are words filed in the database; no cut-off is given here.

Key:
HEK293 [1] = assay: Drug uptake in human HEK293 cells assessed as localization at cell surface measured after 90 mins of incubation by FM 1-43 dye-microscopy; assay type: ADME, cell-based
Outline: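 Ligands were Cy5-labelled through a triarginine linker and incubated with cells for 90 min. The membrane probe FM 1-43 was added two minutes before image acquisition. Membrane localization was assessed by epifluorescence microscopy.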

HEK293 [2] = assay: Drug uptake in human HEK293 cells assessed as localization measured at 3 mins of incubation by FM 1-43 dye-microscopy; assay type: ADME, cell-based; settings: hek293, 0.05 h
Melanocortin receptor 4 [3] = target: T1, Melanocortin receptor 4 (Homo sapiens, UniProt P32245); assay: Displacement of Eu-NDP-alpha-MSH from human MC4R expressed in HEK293 cells by time resolved fluorescence binding assay; assay type: cell-based
T1 sequence (P32245 whole entry): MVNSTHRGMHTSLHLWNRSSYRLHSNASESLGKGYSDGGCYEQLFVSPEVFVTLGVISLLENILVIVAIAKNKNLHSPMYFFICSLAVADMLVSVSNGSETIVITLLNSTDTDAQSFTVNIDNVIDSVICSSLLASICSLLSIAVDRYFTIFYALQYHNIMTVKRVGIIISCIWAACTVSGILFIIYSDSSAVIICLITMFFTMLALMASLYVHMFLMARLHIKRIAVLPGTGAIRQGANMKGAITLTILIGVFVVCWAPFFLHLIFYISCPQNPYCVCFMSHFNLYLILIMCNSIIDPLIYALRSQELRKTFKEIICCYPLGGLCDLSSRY
Outline: (§1)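 Competition binding on HEK293 cells transfected to overexpress MC4R, against europium-labelled NDP-α-MSH tracer, read by time-resolved fluorescence. IC50 values are averaged from four experiments run in quadruplicate. Relative potency is expressed against the monovalent ligand.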

HEK293 [4] = assay: Cytotoxicity against human HEK293 cells assessed as cell viability at 10 uM upto 2 days; assay type: cell-based; settings: hek293, 48 h
Outline: (§2)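 Cell viability was measured at three concentrations and three incubation times, up to 48 h. Values are expressed as % of untreated control and are the average of three independent experiments run in triplicate.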

HEK293 [5] = assay: Cytotoxicity against human HEK293 cells assessed as cell viability at 1 uM upto 48 hrs; assay type: cell-based; settings: hek293, 48 h; outline: as §2
Melanocortin receptor 4 [6] = target: T1, Melanocortin receptor 4; assay: Inhibition of human MC4R expressed in HEK293 cells assessed as cAMP accumulation by chemiluminescent immunoassay; assay type: functional, cell-based
Melanocortin receptor 4 [7] = target: T1, Melanocortin receptor 4; assay: Displacement of Eu-NDP-alpha-MSH from human MC4R expressed in HEK293 cells by time resolved fluorescence binding assay relative to multimer 1M; assay type: cell-based; outline: as §1

Compound: CCCC[C@H](NC(=O)[C@H](CO)NC(=O)[C@H](Cc1ccc(O)cc1)NC(=O)[C@H](CO)NC(C)=O)C(=O)N[C@@H](CCC(=O)O)C(=O)N[C@@H](Cc1cnc[nH]1)C(=O)N[C@H](Cc1ccccc1)C(=O)N[C@@H](CCCNC(=N)N)C(=O)N[C@@H](Cc1c[nH]c2ccccc12)C(=O)NCC(=O)N[C@@H](CCCCNC(=O)CCCCC[N+]1=C(/C=C/C=C/C=C2/N(C)c3ccccc3C2(C)C)C(C)(C)c2ccccc21)C(=O)N1CCC[C@H]1C(=O)N[C@H](C(N)=O)C(C)C
- Drug uptake (HEK293 [1]): Active
- Drug uptake (HEK293 [2]): Not Active

Compound: CC(=O)NCCCC(CCCNC(C)=O)(NC(=O)CNC(=O)Cn1cc(CCC(=O)N[C@@H](Cc2cnc[nH]2)C(=O)N[C@H](Cc2ccccc2)C(=O)N[C@@H](CCCN=C(N)N)C(=O)N[C@@H](Cc2c[nH]c3ccccc23)C(=O)O)nn1)C(=O)NCCC(N)=O
- IC50 (Melanocortin receptor 4 [3]): 4.9 µM

Compound: CN1/C(=C/C=C/C=C/C2=[N+](CCCCCC(=O)NCCCC[C@H](NC(=O)[C@@H](CCCNC(=N)N)NC(=O)[C@H](CCCNC(=N)N)NC(=O)[C@@H](CCCNC(=N)N)NC(=O)CCNC(=O)C(CCCNC(=O)Cn3cc(CCC(=O)N[C@@H](Cc4cnc[nH]4)C(=O)N[C@H](Cc4ccccc4)C(=O)N[C@@H](CCCNC(=N)N)C(=O)N[C@@H](Cc4c[nH]c5ccccc45)C(N)=O)nn3)(CCCNC(=O)Cn3cc(CCC(=O)N[C@@H](Cc4cnc[nH]4)C(=O)N[C@H](Cc4ccccc4)C(=O)N[C@@H](CCCNC(=N)N)C(=O)N[C@@H](Cc4c[nH]c5ccccc45)C(N)=O)nn3)NC(=O)CNC(=O)Cn3cc(CCC(=O)N[C@@H](Cc4cnc[nH]4)C(=O)N[C@H](Cc4ccccc4)C(=O)N[C@@H](CCCNC(=N)N)C(=O)N[C@@H](Cc4c[nH]c5ccccc45)C(N)=O)nn3)C(N)=O)c3ccccc3C2(C)C)C(C)(C)c2ccccc21 (stereo not given in full)
- Drug uptake (HEK293 [1]): Active
- Drug uptake (HEK293 [2]): Not Active

Compound: N=C(N)NCCC[C@H](NC(=O)[C@@H](Cc1ccccc1)NC(=O)[C@H](Cc1cnc[nH]1)NC(=O)CCc1cn(CC(=O)NCC(=O)NC(CCCNC(=O)Cn2cc(CCC(=O)N[C@@H](Cc3cnc[nH]3)C(=O)N[C@H](Cc3ccccc3)C(=O)N[C@@H](CCCN=C(N)N)C(=O)N[C@@H](Cc3c[nH]c4ccccc34)C(N)=O)nn2)(CCCNC(=O)Cn2cc(CCC(=O)N[C@@H](Cc3cnc[nH]3)C(=O)N[C@H](Cc3ccccc3)C(=O)N[C@@H](CCCN=C(N)N)C(=O)N[C@@H](Cc3c[nH]c4ccccc34)C(N)=O)nn2)C(=O)NCCC(N)=O)nn1)C(=O)N[C@@H](Cc1c[nH]c2ccccc12)C(N)=O
- Activity (HEK293 [4]): Non-toxic
- Activity (HEK293 [5]): Non-toxic

Compound: N=C(N)NCCC[C@H](NC(=O)[C@@H](Cc1ccccc1)NC(=O)[C@H](Cc1cnc[nH]1)NC(=O)CCc1cn(CC(=O)NCCCC(CCCNC(=O)Cn2cc(CCC(=O)N[C@@H](Cc3cnc[nH]3)C(=O)N[C@H](Cc3ccccc3)C(=O)N[C@@H](CCCNC(=N)N)C(=O)N[C@@H](Cc3c[nH]c4ccccc34)C(N)=O)nn2)(NC(=O)CNC(=O)Cn2cc(CCC(=O)N[C@@H](Cc3cnc[nH]3)C(=O)N[C@H](Cc3ccccc3)C(=O)N[C@@H](CCCNC(=N)N)C(=O)N[C@@H](Cc3c[nH]c4ccccc34)C(N)=O)nn2)C(=O)NCCC(N)=O)nn1)C(=O)N[C@@H](Cc1c[nH]c2ccccc12)C(N)=O (stereo not given in full)
- Activity (Melanocortin receptor 4 [6]): Active
- fold change (FC) (Melanocortin receptor 4 [7]): 350

Compound: CC(=O)NCC(=O)NC(CCCNC(=O)CCNC(=O)C(CCCNC(=O)Cn1cc(CCC(=O)N[C@@H](Cc2cnc[nH]2)C(=O)N[C@H](Cc2ccccc2)C(=O)N[C@@H](CCCNC(=N)N)C(=O)N[C@@H](Cc2c[nH]c3ccccc23)C(N)=O)nn1)(CCCNC(=O)Cn1cc(CCC(=O)N[C@@H](Cc2cnc[nH]2)C(=O)N[C@H](Cc2ccccc2)C(=O)N[C@@H](CCCNC(=N)N)C(=O)N[C@@H](Cc2c[nH]c3ccccc23)C(N)=O)nn1)NC(=O)CNC(=O)Cn1cc(CCC(=O)N[C@@H](Cc2cnc[nH]2)C(=O)N[C@H](Cc2ccccc2)C(=O)N[C@@H](CCCNC(=N)N)C(=O)N[C@@H](Cc2c[nH]c3ccccc23)C(N)=O)nn1)(CCCNC(=O)CCNC(=O)C(CCCNC(=O)Cn1cc(CCC(=O)N[C@@H](Cc2cnc[nH]2)C(=O)N[C@H](Cc2ccccc2)C(=O)N[C@@H](CCCNC(=N)N)C(=O)N[C@@H](Cc2c[nH]c3ccccc23)C(N)=O)nn1)(CCCNC(=O)Cn1cc(CCC(=O)N[C@@H](Cc2cnc[nH]2)C(=O)N[C@H](Cc2ccccc2)C(=O)N[C@@H](CCCNC(=N)N)C(=O)N[C@@H](Cc2c[nH]c3ccccc23)C(N)=O)nn1)NC(=O)CNC(=O)Cn1cc(CCC(=O)N[C@@H](Cc2cnc[nH]2)C(=O)N[C@H](Cc2ccccc2)C(=O)N[C@@H](CCCNC(=N)N)C(=O)N[C@@H](Cc2c[nH]c3ccccc23)C(N)=O)nn1)C(=O)NCCC(N)=O (stereo not given in full)
- Activity (HEK293 [4]): Non-toxic
- Activity (HEK293 [5]): Non-toxic
- Activity (Melanocortin receptor 4 [6]): Active
- fold change (FC) (Melanocortin receptor 4 [7]): 104

Compound: CC(=O)NCC(=O)NC(CCCNC(=O)CCNC(=O)C(CCCNC(=O)Cn1cc(CCC(=O)N[C@@H](Cc2cnc[nH]2)C(=O)N[C@H](Cc2ccccc2)C(=O)N[C@@H](CCCNC(=N)N)C(=O)N[C@@H](Cc2c[nH]c3ccccc23)C(N)=O)nn1)(CCCNC(=O)Cn1cc(CCC(=O)N[C@@H](Cc2cnc[nH]2)C(=O)N[C@H](Cc2ccccc2)C(=O)N[C@@H](CCCNC(=N)N)C(=O)N[C@@H](Cc2c[nH]c3ccccc23)C(N)=O)nn1)NC(=O)CNC(=O)Cn1cc(CCC(=O)N[C@@H](Cc2cnc[nH]2)C(=O)N[C@H](Cc2ccccc2)C(=O)N[C@@H](CCCNC(=N)N)C(=O)N[C@@H](Cc2c[nH]c3ccccc23)C(N)=O)nn1)(CCCNC(=O)CCNC(=O)C(CCCNC(=O)Cn1cc(CCC(=O)N[C@@H](Cc2cnc[nH]2)C(=O)N[C@H](Cc2ccccc2)C(=O)N[C@@H](CCCNC(=N)N)C(=O)N[C@@H](Cc2c[nH]c3ccccc23)C(N)=O)nn1)(CCCNC(=O)Cn1cc(CCC(=O)N[C@@H](Cc2cnc[nH]2)C(=O)N[C@H](Cc2ccccc2)C(=O)N[C@@H](CCCNC(=N)N)C(=O)N[C@@H](Cc2c[nH]c3ccccc23)C(N)=O)nn1)NC(=O)CNC(=O)Cn1cc(CCC(=O)N[C@@H](Cc2cnc[nH]2)C(=O)N[C@H](Cc2ccccc2)C(=O)N[C@@H](CCCNC(=N)N)C(=O)N[C@@H](Cc2c[nH]c3ccccc23)C(N)=O)nn1)C(=O)NCCC(=O)N[C@H](CCCNC(=N)N)C(=O)N[C@@H](CCCNC(=N)N)C(=O)N[C@H](CCCNC(=N)N)C(=O)N[C@@H](CCCCNC(=O)CCCCC[N+]1=C(/C=C/C=C/C=C2/N(C)c3ccccc3C2(C)C)C(C)(C)c2ccccc21)C(N)=O (stereo not given in full)
- Drug uptake (HEK293 [1]): Active
- Drug uptake (HEK293 [2]): Not Active
